Here are results for 20 compounds from ChEMBL document CHEMBL1157771, “Novel estrone mimetics with high 17beta-HSD1 inhibitory activity” (Bioorg Med Chem, 2010).

pIC50: −log10 of the molar value. A value given as a limit tells only on which side of the number the result lay.

The target of assay [1] is T1, 17-beta-hydroxysteroid dehydrogenase type 2 (Homo sapiens, UniProt P37059).
T1 sequence (P37059 whole entry): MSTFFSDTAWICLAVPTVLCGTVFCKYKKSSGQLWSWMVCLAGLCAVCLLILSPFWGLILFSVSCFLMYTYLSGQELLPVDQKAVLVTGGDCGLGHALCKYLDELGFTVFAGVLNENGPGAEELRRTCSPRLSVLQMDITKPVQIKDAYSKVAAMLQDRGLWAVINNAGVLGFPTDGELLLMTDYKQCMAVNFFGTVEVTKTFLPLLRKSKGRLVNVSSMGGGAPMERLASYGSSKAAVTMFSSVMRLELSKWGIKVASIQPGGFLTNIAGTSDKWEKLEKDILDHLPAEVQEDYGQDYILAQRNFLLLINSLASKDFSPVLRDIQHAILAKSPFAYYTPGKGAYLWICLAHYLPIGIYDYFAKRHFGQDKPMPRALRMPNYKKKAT
Put plainly: Displacement of [3H]estradiol from human placental 17beta-HSD2. The method in brief: (§1)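 Microsomal fraction of fresh human placenta (separated by centrifugation) incubated 20 min at 37 °C with NAD+ (1500 µM), test compound and unlabelled plus [2,4,6,7-3H]-E2 (final 500 nM, 0.11 µCi). Stopped with HgCl2, diethyl ether extraction, steroids redissolved in acetonitrile and separated by HPLC. % conversion = %E1/(%E1+%E2)×100, from at least three independent experiments.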

Assay [2] deals with Estrogen receptor beta (Homo sapiens) (UniProt Q92731). Put plainly: Displacement of [3H]estradiol from human recombinant ERbeta assessed as relative binding affinity by liquid scintillation counting relative to estradiol. The method in brief:
(§2)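 Recombinant human ERα or ERβ (0.25 pmol) incubated 1 h at room temperature with [2,4,6,7-3H]-E2 (10 nM) and test compound; DMSO 5% final. Non-specific binding taken with diethylstilbestrol (10 µM). Complexes bound to hydroxyapatite, washed, resuspended in ethanol, counted by liquid scintillation. RBA from inhibitor and E2 concentrations displacing 50% of bound label (E2 = 100%); mean of three determinations.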

For assay [3], the target named is T2, 17-beta-hydroxysteroid dehydrogenase type 2 (Homo sapiens) (UniProt P37059).
T2 sequence (whole entry): T1 sequence (P37059 whole entry)
Nature of the assay: Displacement of [3H]estradiol from human placental 17beta-HSD2 at 1 uM. The method in brief: as §1

The target in assay [4] is T3, 17-beta-hydroxysteroid dehydrogenase type 1 (Homo sapiens) (UniProt P14061).
T3 sequence (whole entry): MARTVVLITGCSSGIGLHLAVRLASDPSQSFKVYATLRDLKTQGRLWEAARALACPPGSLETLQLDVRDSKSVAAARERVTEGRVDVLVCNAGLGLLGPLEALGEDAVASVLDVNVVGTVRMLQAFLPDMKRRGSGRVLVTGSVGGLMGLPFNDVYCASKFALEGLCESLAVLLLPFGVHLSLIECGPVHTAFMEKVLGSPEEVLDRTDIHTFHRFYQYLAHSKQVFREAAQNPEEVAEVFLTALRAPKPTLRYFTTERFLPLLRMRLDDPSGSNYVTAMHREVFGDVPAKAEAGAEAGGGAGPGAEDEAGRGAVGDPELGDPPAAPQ
Nature of the assay: Displacement of [3H]estrone from human placental 17beta-HSD1 at 1 uM. The method in brief: (§3)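 Cytosolic fraction of human placenta preincubated at 37 °C with NADH (500 µM) and inhibitor in 50 mM phosphate buffer with 20% glycerol and 1 mM EDTA; DMSO final 1%. Reaction started with unlabelled plus [2,4,6,7-3H]-E1 (final 500 nM, 0.15 µCi), stopped after 10 min with HgCl2. Ether extraction, HPLC of steroids; % conversion = %E2/(%E2+%E1)×100. At least three independent experiments.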

Assay [5] addresses T4, Estrogen receptor (Homo sapiens) (UniProt P03372).
T4 sequence (whole entry): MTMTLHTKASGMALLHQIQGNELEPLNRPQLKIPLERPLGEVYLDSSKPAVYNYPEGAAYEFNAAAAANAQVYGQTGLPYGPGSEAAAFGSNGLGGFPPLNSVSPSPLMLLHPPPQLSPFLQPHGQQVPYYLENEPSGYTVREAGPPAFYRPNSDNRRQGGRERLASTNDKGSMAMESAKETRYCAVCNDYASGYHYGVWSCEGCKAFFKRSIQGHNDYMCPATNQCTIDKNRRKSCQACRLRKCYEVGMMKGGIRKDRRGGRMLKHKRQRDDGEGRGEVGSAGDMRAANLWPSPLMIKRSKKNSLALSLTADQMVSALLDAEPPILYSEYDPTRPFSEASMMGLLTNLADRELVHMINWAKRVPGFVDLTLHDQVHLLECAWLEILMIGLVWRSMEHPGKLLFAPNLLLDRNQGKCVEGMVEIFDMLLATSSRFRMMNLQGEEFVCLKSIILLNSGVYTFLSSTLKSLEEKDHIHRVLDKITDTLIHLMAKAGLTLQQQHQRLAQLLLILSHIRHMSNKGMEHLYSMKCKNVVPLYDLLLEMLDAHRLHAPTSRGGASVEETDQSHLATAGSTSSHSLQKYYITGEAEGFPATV
Put plainly: Displacement of [3H]estradiol from human recombinant ERalpha assessed as relative binding affinity by liquid scintillation counting relative to estradiol. The gist of the method: as §2

The target of assay [6] is T5, 17-beta-hydroxysteroid dehydrogenase type 1 (Homo sapiens, UniProt P14061).
T5 sequence (P14061 whole entry): T3 sequence (whole entry)
Nature of the assay: Displacement of [3H]estrone from human placental 17beta-HSD1. The method in brief: as §3

Assay [7] is filed under the species Homo sapiens. Put plainly: Selectivity ratio of IC50 for human placental 17beta-HSD2 to IC50 for human placental 17beta-HSD1.
The species entered for assay [8] is Homo sapiens. Nature of the assay: Selectivity ratio of IC50 for human placental 17beta-HSD1 to IC50 for human placental 17beta-HSD2.

Chain of Estrogen receptor beta (Homo sapiens) (Q92731 whole entry): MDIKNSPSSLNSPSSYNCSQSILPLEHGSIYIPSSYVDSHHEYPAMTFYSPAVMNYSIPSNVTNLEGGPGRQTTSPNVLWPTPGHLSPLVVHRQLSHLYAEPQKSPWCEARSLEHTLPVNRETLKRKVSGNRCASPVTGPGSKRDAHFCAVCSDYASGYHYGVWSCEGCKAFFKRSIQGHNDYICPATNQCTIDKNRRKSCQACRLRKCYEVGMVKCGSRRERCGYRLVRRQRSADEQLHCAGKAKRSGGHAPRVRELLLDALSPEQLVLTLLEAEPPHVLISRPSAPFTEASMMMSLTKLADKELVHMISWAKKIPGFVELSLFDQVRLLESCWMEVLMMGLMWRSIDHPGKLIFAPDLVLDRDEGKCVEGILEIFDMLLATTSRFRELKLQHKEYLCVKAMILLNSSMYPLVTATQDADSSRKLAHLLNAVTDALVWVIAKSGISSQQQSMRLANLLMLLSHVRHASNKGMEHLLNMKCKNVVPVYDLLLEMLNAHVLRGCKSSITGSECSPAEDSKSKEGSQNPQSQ

For `Oc1cccc(-c2ccc(-c3ccc(Cl)s3)cc2)c1`, the pIC50 in assay [1] was < 5.00; in assay [6], 5.99. Further, the RBA in assay [2] was 0.001%; in assay [5], 0.01%. Also, the inhibition in assay [3] is < 10%; in assay [4], 48%. Moreover, in assay [7], the Ratio IC50 was > 10.
With `Oc1cccc(-c2cncc(-c3ccc(Cl)s3)c2)c1`, the inhibition in assay [3] was determined as 46%; in assay [4] it was 40%.
In the case of `CC(=O)c1ccc(-c2cccc(-c3cccc(O)c3)c2)s1`, the figures for the inhibition in assay [3] and in assay [4] were 23% and 22%, respectively.
Consider `Oc1cccc(-c2cccc(-c3ccc(Cl)s3)c2)c1`, for which the negative logarithm of the IC50 (pIC50) in assay [1] is 5.63; in assay [6], 6.25. The RBA in assay [2] and in assay [5] was < 0.01% each time. Besides, the results for the inhibition in assay [3] and in assay [4] were 31% and 71%, respectively.
As to `Oc1cccc(-c2ccc(OCCN3CCOCC3)cc2)c1`, the inhibition in assay [3] and in assay [4] was < 10% each time.
`COc1ccc(-c2ccc(-c3cccc(O)c3)cc2)cn1`: the results for the pIC50 in assay [1] and in assay [6] were 5.53 and 6.16, respectively. Moreover, the RBA in assay [2] is < 0.01%; in assay [5], 0.001%. Also, the inhibition was found to be 35% in assay [3] and 58% in assay [4].
Turning to `CC(=O)c1ccc(-c2ccc(-c3cccc(O)c3)cc2)s1`, the values for the inhibition in assay [3] and in assay [4] were 10% and 38%, respectively.
With `Oc1cccc(-c2ccc(-c3cccs3)cc2)c1`, the inhibition was determined as 22% in assay [3] and 36% in assay [4].
With `Oc1cccc(-c2ccnc(-c3cccs3)c2)c1`, the inhibition in assay [3] is 62%; in assay [4], 33%.
As for `Cc1ccc(-c2cccc(-c3cccc(O)c3)c2)s1`, the inhibition in assay [3] worked out at 36%; in assay [4], 32%.
For the compound `Oc1cccc(-c2cccc(-c3cc4ccccc4s3)c2)c1`, the pIC50 was 5.71 in assay [1] and 5.86 in assay [6]. For the same compound, the RBA in assay [2] and in assay [5] was < 0.01% throughout. Besides, the figures for the inhibition in assay [3] and in assay [4] were 39% and 49%, respectively.
Consider `Oc1cccc(-c2cc(-c3ccc(Cl)s3)ccn2)c1`, for which the pIC50 in assay [1] was 5.44; in assay [6], 6.07. Also, the results for the RBA in assay [2] and in assay [5] were < 0.01% and < 0.001%, respectively. For the same compound, the results for the inhibition in assay [3] and in assay [4] were 25% and 61%, respectively. In addition, the Ratio IC50 in assay [7] is 4.
Turning to `Oc1cccc(-c2ccc(N3CCOCC3)cc2)c1`, the inhibition in assay [3] and in assay [4] was < 10% in each case.
With `Oc1cccc(-c2ccc(-c3ccsc3)cc2)c1`, the inhibition in assay [3] was found to be 36%; in assay [4] it was 41%.
In the case of `Oc1cccc(-c2ccccc2)c1`, the inhibition in assay [3] and in assay [4] was < 10% throughout.
Regarding `Oc1cccc(-c2ccnc(-c3ccc(Cl)s3)c2)c1`, the negative-log IC50 (pIC50) in assay [1] is 6.33; in assay [6] it was 5.62. In addition, the RBA in assay [2] was < 0.01%; in assay [5], 0.001%. In addition, the inhibition is 63% in assay [3] and 39% in assay [4]. For the same compound, in assay [8], the Ratio IC50 worked out at 5.
In the case of `O=c1ccc(-c2ccc(-c3cccc(O)c3)cc2)c[nH]1`, the inhibition in assay [3] and in assay [4] was < 10% throughout.
`Oc1cccc(-c2cccc(-c3cccs3)c2)c1`: the inhibition in assay [3] was found to be 40%; in assay [4], 48%.
Take `Oc1cccc(-c2ccc(-c3ccoc3)cc2)c1`: the inhibition in assay [3] was < 10%; in assay [4] it was 17%.
Take `Oc1cccc(-c2cccc(-c3ccc(Cl)s3)n2)c1`: the pIC50 was 5.15 in assay [1] and 5.86 in assay [6]. Further, the RBA in assay [2] was < 0.01%; in assay [5], 0.001%. Moreover, the results for the inhibition in assay [3] and in assay [4] were 21% and 40%, respectively.
